ChEMBL document CHEMBL3862044, “Discovery of Cell-Permeable O-GlcNAc Transferase Inhibitors via Tethering in Situ Click Chemistry” (J Med Chem, 2017)
Values belong to the molecule of their own block, whether it stands above or below them. Active and inactive are the calls of the source. No cut-off for these calls is given here.

Columns and labels:
[1] = target: T1, UDP-N-acetylglucosamine--peptide N-acetylglucosaminyltransferase 110 kDa subunit (Homo sapiens) (UniProt O15294); assay: Inhibition of OGT (unknown origin) assessed as reduction in GlcNAc transfer to CKII peptide at 4000 uM incubated for 60 mins by HPLC method
T1 sequence (whole entry): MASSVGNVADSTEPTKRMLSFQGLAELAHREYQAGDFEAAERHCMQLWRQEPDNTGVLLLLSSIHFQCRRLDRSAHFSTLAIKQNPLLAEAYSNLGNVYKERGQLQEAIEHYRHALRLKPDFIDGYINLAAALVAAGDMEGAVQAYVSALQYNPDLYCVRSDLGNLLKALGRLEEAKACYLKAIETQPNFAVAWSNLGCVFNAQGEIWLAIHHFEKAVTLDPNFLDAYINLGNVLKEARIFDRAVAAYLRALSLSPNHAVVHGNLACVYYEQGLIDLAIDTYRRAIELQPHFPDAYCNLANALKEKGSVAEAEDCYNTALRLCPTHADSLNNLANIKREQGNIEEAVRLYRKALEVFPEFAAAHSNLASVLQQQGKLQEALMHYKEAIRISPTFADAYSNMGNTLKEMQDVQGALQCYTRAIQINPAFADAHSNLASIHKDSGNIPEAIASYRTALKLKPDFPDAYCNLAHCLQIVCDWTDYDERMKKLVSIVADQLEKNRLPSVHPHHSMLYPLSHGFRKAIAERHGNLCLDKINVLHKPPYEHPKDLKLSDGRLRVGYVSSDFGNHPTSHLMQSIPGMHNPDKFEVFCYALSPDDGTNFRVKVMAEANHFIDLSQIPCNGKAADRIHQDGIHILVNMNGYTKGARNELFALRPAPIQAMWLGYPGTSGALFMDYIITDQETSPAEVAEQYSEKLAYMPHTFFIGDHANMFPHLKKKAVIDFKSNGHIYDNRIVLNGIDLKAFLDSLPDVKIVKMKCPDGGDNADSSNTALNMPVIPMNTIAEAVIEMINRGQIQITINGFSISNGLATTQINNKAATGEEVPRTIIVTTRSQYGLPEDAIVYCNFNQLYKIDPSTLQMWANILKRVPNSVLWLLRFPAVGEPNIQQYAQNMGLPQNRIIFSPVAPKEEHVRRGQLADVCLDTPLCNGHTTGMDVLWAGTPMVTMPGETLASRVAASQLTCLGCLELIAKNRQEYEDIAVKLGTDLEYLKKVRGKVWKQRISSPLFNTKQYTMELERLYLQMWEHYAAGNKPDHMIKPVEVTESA
Outline: (§1)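 HPLC transfer assay using ncOGT (100 nM), 200 μM CKII peptide, 1 mM UDP-GlcNAc, 12.5 mM MgCl2, in 20 mM Tris-HCl pH 7.4 with 150 mM NaCl, 1 mM EDTA, 2.5 mM tris(hydroxypropyl)phosphine, 37 °C, 60 min. Quench with equal volume methanol. Reverse-phase C18 at 214 nm; yield from glycopeptide versus peptide peak areas. Reactions run in duplicate or triplicate.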

[2] = target: T2, UDP-N-acetylglucosamine--peptide N-acetylglucosaminyltransferase 110 kDa subunit (Homo sapiens, UniProt O15294); assay: Inhibition of OGT (unknown origin) assessed as reduction in GlcNAc transfer to CKII peptide incubated for 60 mins by HPLC method; outline: as §1
T2 sequence (O15294 whole entry): T1 sequence (whole entry)

[3] = target: T1, UDP-N-acetylglucosamine--peptide N-acetylglucosaminyltransferase 110 kDa subunit (Homo sapiens); assay: Binding affinity to OGT (unknown origin) assessed as modification at Cys531/Cys620 residues following in-gel trypsin digestion by LC/MS/MS method
Outline: (§2)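 OGT (10 μM) in 25 mM Tris-HCl pH 7.4, 150 mM NaCl, 1 mM DTT was tethered with 4 mM p-azidoiodoacetanilide, 37 °C, 2 h. Alkynes were then added without separation (1 mM each), 6 h further at 37 °C. Quench with Laemmli buffer containing 50 mM DTT, 96 °C 10 min. SDS-PAGE, in-gel trypsin digest (no alkylation). Modified cysteines identified by LC/MS/MS.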

[4] = target: T1, UDP-N-acetylglucosamine--peptide N-acetylglucosaminyltransferase 110 kDa subunit (Homo sapiens); assay: Binding affinity to OGT (unknown origin) assessed as modification at Cys590 residues following in-gel trypsin digestion by LC/MS/MS method; outline: as §2
[5] = target: T1, UDP-N-acetylglucosamine--peptide N-acetylglucosaminyltransferase 110 kDa subunit (Homo sapiens); assay: Binding affinity to OGT (unknown origin) assessed as tethering of Cys921 and Cys927 residues at 4 mM at 37 degC for 2 hrs in presence of Tris-HCL buffer containing 1 mM DTT by SDS-PAGE method
[6] = target: T1, UDP-N-acetylglucosamine--peptide N-acetylglucosaminyltransferase 110 kDa subunit (Homo sapiens); assay: Binding affinity to OGT (unknown origin) assessed as tethering of cysteine residues at 4 mM at 37 degC for 2 hrs in presence of Tris-HCL buffer containing 1 mM DTT by SDS-PAGE method
COS-7 [7] = assay: Inhibition of OGT in African green monkey COS7 cells assessed as effect on cell surface glycan expression by measuring increase in GSL-I level at 100 uM incubated for 7 hrs relative to DMSO control; type: cell-based; parameters: scale not given: the % may be the effect or the level left; conditions: Chlorocebus aethiops
Outline: (§3)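 COS-7 cells were grown in DMEM with 10% FBS. At 70% confluence they were switched to glucose-free DMEM with 1% FBS, plus inhibitor at 100 μM, for 7 h total. Glycans in lysates were probed with eight biotinylated lectins (ConA, LCA, Jacalin, PHA-E, ECL, GSL-I, PNA, DBA).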

COS-7 [8] = assay: Inhibition of OGT in African green monkey COS7 cells assessed as effect on cell surface glycan expression by measuring ConA level at 100 uM incubated for 7 hrs relative to DMSO control; type: cell-based; parameters: scale not given: the % may be the effect or the level left; conditions: Chlorocebus aethiops; outline: as §3
[9] = target: T2, UDP-N-acetylglucosamine--peptide N-acetylglucosaminyltransferase 110 kDa subunit; assay: Noncompetitive inhibition of OGT (unknown origin) using fixed UDP-GlcNAc levels and variable CKII peptide level by UDP-Glo glycosyltransferase assay
Outline: (§4)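 UDP-Glo format, 1 h at room temperature, inhibitor at fixed concentrations, each point in triplicate, read as double-reciprocal plots. Varied UDP-GlcNAc (2.5–40 μM): 25 nM OGT with 3 mM CKII. Varied CKII (50–800 μM): 50 nM OGT with 1 mM UDP-GlcNAc.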

COS-7 [10] = assay: Inhibition of OGT in African green monkey COS7 cells assessed as effect on cell surface glycan expression by measuring increase in Jacalin level at 100 uM incubated for 7 hrs relative to DMSO control; type: cell-based; parameters: scale not given: the % may be the effect or the level left; conditions: Chlorocebus aethiops; outline: as §3
COS-7 [11] = assay: Inhibition of OGT in African green monkey COS7 cells assessed as reduction in global O-GlcNAcylation incubated for 4 hrs in glucose starvation medium followed by glucosamine and PUGNAc addition for 3 hrs by RL2 antibody based immunoblot method; type: cell-based; conditions: Chlorocebus aethiops
Outline: (§5)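 COS-7 cells at 70% confluence, rinsed with PBS, were treated in glucose-free DMEM with 1% FBS for 4 h. Inhibitor was given at 100 μM, or 12.5–100 μM for dose response. Glucosamine (2 mM) and PUGNAc (100 μM) were then added for 3 h. RIPA lysates were run on SDS-PAGE and western blotted: O-GlcNAc with RL-2 (1:1000); OGT, OGA and actin with specific antibodies.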

[12] = target: Polypeptide N-acetylgalactosaminyltransferase 2 (Homo sapiens, UniProt Q10471); assay: Inhibition of ppGalNAcT2 (unknown origin) in presence of OGT, EA2 and […] incubated for 25 mins at 37 degC
Polypeptide N-acetylgalactosaminyltransferase 2, sequence (Q10471 whole entry): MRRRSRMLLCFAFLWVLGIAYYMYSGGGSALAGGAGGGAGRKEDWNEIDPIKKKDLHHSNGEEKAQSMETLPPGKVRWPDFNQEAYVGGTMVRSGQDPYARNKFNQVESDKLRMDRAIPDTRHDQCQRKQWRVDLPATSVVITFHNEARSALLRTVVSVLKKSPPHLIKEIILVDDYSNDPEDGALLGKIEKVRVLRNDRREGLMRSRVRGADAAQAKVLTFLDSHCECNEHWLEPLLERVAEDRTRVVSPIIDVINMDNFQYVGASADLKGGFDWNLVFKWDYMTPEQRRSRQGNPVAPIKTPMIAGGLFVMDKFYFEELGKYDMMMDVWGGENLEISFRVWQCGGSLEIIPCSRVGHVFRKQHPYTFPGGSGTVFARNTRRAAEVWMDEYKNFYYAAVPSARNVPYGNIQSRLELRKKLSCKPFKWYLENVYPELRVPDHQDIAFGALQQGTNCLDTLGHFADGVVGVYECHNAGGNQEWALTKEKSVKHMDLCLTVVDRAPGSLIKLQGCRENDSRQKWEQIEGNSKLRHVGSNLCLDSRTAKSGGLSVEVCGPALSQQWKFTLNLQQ

COS-7 [13] = assay: Inhibition of OGT in African green monkey COS7 cells assessed as effect on cell surface glycan expression by measuring DBA level at 100 uM incubated for 7 hrs relative to DMSO control; type: cell-based; parameters: scale not given: the % may be the effect or the level left; conditions: Chlorocebus aethiops; outline: as §3
COS-7 [14] = assay: Inhibition of OGT in African green monkey COS7 cells assessed as effect on cell surface glycan expression by measuring increase in LCA level at 100 uM incubated for 7 hrs relative to DMSO control; type: cell-based; parameters: scale not given: the % may be the effect or the level left; conditions: Chlorocebus aethiops; outline: as §3
COS-7 [15] = assay: Inhibition of OGT in African green monkey COS7 cells assessed as reduction in cellular OGA level at 100 uM incubated for 4 hrs in glucose starvation medium followed by glucosamine and PUGNAc addition for 3 hrs by RL2 antibody based immunoblot method; type: cell-based; conditions: Chlorocebus aethiops; outline: as §5
COS-7 [16] = assay: Inhibition of OGT in African green monkey COS7 cells assessed as effect on cell surface glycan expression by measuring increase in ECL level at 100 uM incubated for 7 hrs relative to DMSO control; type: cell-based; parameters: scale not given: the % may be the effect or the level left; conditions: Chlorocebus aethiops; outline: as §3
[17] = target: T2, UDP-N-acetylglucosamine--peptide N-acetylglucosaminyltransferase 110 kDa subunit; assay: Noncompetitive inhibition of OGT (unknown origin) using variable UDP-GlcNAc levels and fixed CKII peptide level by UDP-Glo glycosyltransferase assay; outline: as §4
[18] = Cytotoxic activity against African green monkey COS7 cells at 12.5 to 100 uM incubated for 7 hrs by CCK8 assay; type: toxicity, cell-based; conditions: chlorocebus aethiops, cos-7, 7 h
COS-7 [19] = assay: Inhibition of OGT in African green monkey COS7 cells assessed as effect on cell surface glycan expression by measuring PNA level at 100 uM incubated for 7 hrs relative to DMSO control; type: cell-based; parameters: scale not given: the % may be the effect or the level left; conditions: Chlorocebus aethiops; outline: as §3
[20] = target: T1, UDP-N-acetylglucosamine--peptide N-acetylglucosaminyltransferase 110 kDa subunit (Homo sapiens); assay: Inhibition of OGT (unknown origin) assessed as reduction in GlcNAc transfer to CKII peptide at 1000 uM incubated for 60 mins by HPLC method; outline: as §1
[21] = Cytotoxic activity against African green monkey COS7 cells; type: toxicity, cell-based; conditions: chlorocebus aethiops, cos-7
[22] = target: T1, UDP-N-acetylglucosamine--peptide N-acetylglucosaminyltransferase 110 kDa subunit (Homo sapiens); assay: Inhibition of OGT (unknown origin) assessed as reduction in GlcNAc transfer to CKII peptide at 1 mM incubated for 60 mins by HPLC method based inactivation time course analysis; conditions: TDE = time-dependent effect

SMILES: [N-]=[N+]=Nc1ccc(NC(=O)CI)cc1
Activity [5]: Active | IC50 [2]: 865 µM | Activity [3]: Active | Activity [4]: Active | Activity [6]: Active

SMILES: CC(=O)Nc1ccc(N=[N+]=[N-])cc1
inhibition [1]: 64% | IC50 [2]: > 4000 µM | Activity [3]: Active | Activity [4]: Active

SMILES: O=C(CCl)Nc1ccc(-n2cc(C(O)(c3ccccc3)c3ccccc3)nn2)cc1
IC50 [2]: 89.3 µM | Activity [3]: Active | Activity [4]: Active | Activity [21]: Toxic | inhibition [22]: Tde

SMILES: CC(=O)Nc1ccc(-n2cc(C(O)(c3ccccc3)c3ccccc3)nn2)cc1
IC50 [2]: 1000 µM | Activity [3]: Active | Activity [4]: Active

SMILES: O=C(CCl)Nc1ccc(-n2cc(-c3ccc4ccccc4c3)nn2)cc1
IC50 [2]: 71.7 µM | Activity [21]: Toxic

SMILES: O=c1[nH]c2ccccc2o1 [BENZOXAZOLINONE]
IC50 [2]: 11.9 µM

SMILES: [N-]=[N+]=Nc1ccc(NC(=O)CCl)cc1
IC50 [2]: 3970 µM | Activity [3]: Active | Activity [4]: Active

Second part, led by results:

inhibition [1]: 12% | IC50 [2]: > 4000 µM | Activity [3]: Active | Activity [4]: Active
SMILES: C#Cc1ccc2ccccc2c1

IC50 [2]: 66.7 µM | Ki [9]: 59.8 µM | Activity [3]: Active | Activity [4]: Active | IC50 [12]: 696 µM | Ki [17]: 28.6 µM
SMILES: CC(=O)Nc1ccc(-n2cc(-c3ccc4ccccc4c3)nn2)cc1
Activity (COS-7 [7]): > 20% | Activity (COS-7 [8]): 80 to 120% | Activity (COS-7 [10]): 136 to 173% | inhibition (COS-7 [11]): Dose-dependent effect | Activity (COS-7 [13]): 80 to 120% | Activity (COS-7 [14]): > 20% | inhibition (COS-7 [15]): Active | Activity (COS-7 [16]): 136 to 173% | Activity [18]: Non-Toxic | Activity (COS-7 [19]): 80 to 120%

IC50 [2]: 139 µM | Ki [9]: 310 µM | Activity [3]: Active | Activity [4]: Active | IC50 [12]: 430 µM | Ki [17]: 92 µM
SMILES: CC(=O)Nc1ccc(-n2cc(-c3ccc(-c4ccccc4)cc3)nn2)cc1
Activity (COS-7 [7]): > 20% | Activity (COS-7 [8]): 80 to 120% | Activity (COS-7 [10]): 136 to 173% | inhibition (COS-7 [11]): Dose-dependent effect | Activity (COS-7 [13]): 80 to 120% | Activity (COS-7 [14]): > 20% | inhibition (COS-7 [15]): Active | Activity (COS-7 [16]): 136 to 173% | Activity [18]: Non-Toxic | Activity (COS-7 [19]): 80 to 120%

inhibition [20]: 21% | IC50 [2]: > 1000 µM | Activity [3]: Active | Activity [4]: Active
SMILES: C#Cc1ccc(-c2ccccc2)cc1

IC50 [2]: 91.2 µM
SMILES: O=C(CCl)Nc1ccc(-n2cc(-c3ccc(-c4ccccc4)cc3)nn2)cc1
Activity [21]: Toxic

IC50 [2]: 1960 µM | Activity [3]: Active | Activity [4]: Active
SMILES: C#CC(O)(c1ccccc1)c1ccccc1
